Assay results: ChEMBL document CHEMBL1141112, “Synthesis and antiinflammatory activity of coumarin derivatives” (J Med Chem, 2005)
Active and inactive are the calls of the source. No cut-off for these calls is given here.

How the values were obtained:
Rattus norvegicus [1] = experiment: Onset of arthritis measured as arthritic score at i.p. dose of 0.001 m mol/kg in rats injected intradermally with Freund's adjuvant after 22 days; format: functional
In short: (§1)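 Fischer 344 rats, five per group, given Freund's adjuvant (0.6 mg desiccated Mycobacterium butyricum in 0.1 mL liquid paraffin) intradermally at tail base. Compound given ip at 0.001 mmol/kg from day 0, every other day for 24 days; absolute controls got vehicle only. Score: one point per inflamed wrist/ankle plus one per involved phalangeal joint, max five per limb, every 2 days from day 14. Run in duplicate.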

Rattus norvegicus [2] = experiment: Onset of arthritis measured as arthritic score at i.p. dose of 0.001 m mol/kg in rats injected intradermally with Freund's adjuvant after 24 days; format: functional; in short: as §1
Rattus norvegicus [3] = experiment: Percent change in body weight of (FA) adjuvant induced rats at i.p. dose of 0.001 m mol/kg after 24 days; format: functional
Rattus norvegicus [4] = experiment: Onset of arthritis measured as arthritic score at i.p. dose of 0.001 m mol/kg in rats injected intradermally with Freund's adjuvant after 0 days; format: functional; in short: as §1
Rattus norvegicus [5] = experiment: Onset of arthritis measured as arthritic score at i.p. dose of 0.001 m mol/kg in rats injected intradermally with Freund's adjuvant after 2 days; format: functional; in short: as §1
Rattus norvegicus [6] = experiment: Onset of arthritis measured as arthritic score at i.p. dose of 0.001 m mol/kg in rats injected intradermally with Freund's adjuvant after 4 days; format: functional; in short: as §1
Rattus norvegicus [7] = experiment: Onset of arthritis measured as arthritic score at i.p. dose of 0.001 m mol/kg in rats injected intradermally with Freund's adjuvant after 6 days; format: functional; in short: as §1
Rattus norvegicus [8] = experiment: Onset of arthritis measured as arthritic score at i.p. dose of 0.001 m mol/kg in rats injected intradermally with Freund's adjuvant after 8 days; format: functional; in short: as §1
Rattus norvegicus [9] = experiment: Onset of arthritis measured as arthritic score at i.p. dose of 0.001 m mol/kg in rats injected intradermally with Freund's adjuvant after 10 days; format: functional; in short: as §1
Rattus norvegicus [10] = experiment: Onset of arthritis measured as arthritic score at i.p. dose of 0.001 m mol/kg in rats injected intradermally with Freund's adjuvant after 12 days; format: functional; in short: as §1
Rattus norvegicus [11] = experiment: Onset of arthritis measured as arthritic score at i.p. dose of 0.001 m mol/kg in rats injected intradermally with Freund's adjuvant after 14 days; format: functional; in short: as §1
Rattus norvegicus [12] = experiment: Onset of arthritis measured as arthritic score at i.p. dose of 0.001 m mol/kg in rats injected intradermally with Freund's adjuvant after 16 days; format: functional; in short: as §1
Rattus norvegicus [13] = experiment: Onset of arthritis measured as arthritic score at i.p. dose of 0.001 m mol/kg in rats injected intradermally with Freund's adjuvant after 18 days; format: functional; in short: as §1
Rattus norvegicus [14] = experiment: Onset of arthritis measured as arthritic score at i.p. dose of 0.001 m mol/kg in rats injected intradermally with Freund's adjuvant after 20 days; format: functional; in short: as §1
[15] = molecular target: T1, Seed linoleate 13S-lipoxygenase-1 (Glycine max, UniProt P08170); experiment: Inhibitory concentration against soybean lipoxygenase upon incubation with sodium linoleate (0.1 mM) at RT
T1 sequence (P08170 whole entry): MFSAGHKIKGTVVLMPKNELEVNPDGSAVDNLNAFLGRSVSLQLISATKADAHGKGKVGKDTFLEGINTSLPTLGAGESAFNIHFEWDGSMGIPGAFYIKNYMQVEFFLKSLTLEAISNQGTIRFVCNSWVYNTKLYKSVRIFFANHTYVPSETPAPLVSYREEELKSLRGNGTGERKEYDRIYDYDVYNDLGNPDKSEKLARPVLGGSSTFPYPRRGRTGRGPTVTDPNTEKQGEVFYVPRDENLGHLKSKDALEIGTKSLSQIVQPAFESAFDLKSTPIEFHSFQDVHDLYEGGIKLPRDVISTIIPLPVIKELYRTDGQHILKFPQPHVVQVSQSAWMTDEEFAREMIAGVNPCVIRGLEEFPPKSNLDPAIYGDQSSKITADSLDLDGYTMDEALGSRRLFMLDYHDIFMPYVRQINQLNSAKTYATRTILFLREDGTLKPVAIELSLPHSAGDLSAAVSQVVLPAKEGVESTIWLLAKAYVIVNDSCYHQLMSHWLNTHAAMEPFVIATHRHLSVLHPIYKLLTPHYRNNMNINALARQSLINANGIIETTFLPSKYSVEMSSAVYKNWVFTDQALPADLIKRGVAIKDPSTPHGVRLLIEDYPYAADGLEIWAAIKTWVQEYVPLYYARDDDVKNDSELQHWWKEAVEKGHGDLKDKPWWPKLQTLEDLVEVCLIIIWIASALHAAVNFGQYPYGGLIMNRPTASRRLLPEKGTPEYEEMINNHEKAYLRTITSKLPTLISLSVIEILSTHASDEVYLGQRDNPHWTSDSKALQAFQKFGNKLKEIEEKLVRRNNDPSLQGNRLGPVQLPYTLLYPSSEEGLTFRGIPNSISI
In short: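 Soybean lipoxygenase (0.2 mL enzyme solution, 1/3 ×10^4 w/v in saline) incubated at room temperature with test compounds in ethanol and sodium linoleate 0.1 mM as substrate. Conversion to 13-hydroperoxylinoleic acid followed at 234 nm and compared with NDGA as standard inhibitor. Run at least in triplicate; SD of absorbance under 10% of mean.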

[16] = Percent heme protein dependent lipid peroxidation at (1 mM) upon incubation for 10 min at 37 degree C. in pH 7.4 with arachidonic acid and H2O2; format: functional
In short: (§2)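 Heme 50 μM, arachidonic acid 0.4 mM, test compound and H2O2 0.5 mM incubated together for 10 min at 37 °C in KH2PO4–KOH buffer (50 mM, pH 7.4). Tested at 0.1 and 1 mM. At least triplicate; absorbance SD under 10% of mean.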

[17] = Percent heme protein dependent lipid peroxidation at (0.1 mM) upon incubation for 10 min at 37 degree C. in pH 7.4 with arachidonic acid and H2O2; format: functional; in short: as §2
[18] = Superoxide radical scavenging activity at 1 mM upon incubation for 2 min at RT in pH 7.4 with PMS, NADH and NBT by nitroblue tetrazolium method
Rattus norvegicus [19] = experiment: Duration of paralysis in rats (injected i.p. with 10 mg/1 mL/g of zoxazolamine) at i.p. dose of 0.001 m mol/kg after 24 days; format: functional
In short: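 Fischer 344 rats, groups of five, given Freund's Adjuvant intradermally at tail base; compound ip 0.001 mmol/kg from day zero every other day for 24 days. On day 24, ≥12 h after last dose, zoxazolamine ip 10 mg/1 mL/g as aqueous Tween 80 suspension; paralysis duration timed. Run in duplicate.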

Rattus norvegicus [20] = experiment: Percent inhibition of carrageenan 2% (0.1 mL intradermal) induced paw edema at the i.p. dose of 0.01 m mol/kg in fisher 344 rats; n=5; no action; format: functional, organism-based
In short: (§3)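 Right hind paw edema in Fischer 344 rats (150–200 g) induced by intradermal 0.1 mL 2% carrageenin in water. Rats killed 3.5 h after carrageenin; injected minus uninjected paw weight compared with water-treated controls and expressed as percent inhibition. Mean of two experiments, five animals per group; Student's t-test.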

[21] = molecular target: T1, Seed linoleate 13S-lipoxygenase-1; experiment: Inhibitory concentration against soybean lipoxygenase upon incubation with sodium linoleate (0.1 mM) at RT; no action
[22] = Percent heme protein dependent lipid peroxidation (1 mM) upon incubation for 10 min at 37 degree C. in pH 7.4 with arachidonic acid and H2O2; no action; format: functional; in short: as §2
[23] = Percent heme protein dependent lipid peroxidation (0.1 mM) upon incubation for 10 min at 37 degree C. in pH 7.4 with arachidonic acid and H2O2; no action; format: functional; in short: as §2
Rattus norvegicus [24] = experiment: Percent inhibition of carrageenan 2% (0.1 mL intradermal) induced paw edema at the i.p. dose of 0.01 m mol/kg in fisher 344 rats; n=5; format: functional; in short: as §3
[25] = Superoxide radical scavenging activity at 1 mM upon incubation for 2 min at RT in pH 7.4 with PMS, NADH and NBT by nitroblue tetrazolium method; no action
[26] = molecular target: Prostaglandin G/H synthase 1 (Homo sapiens) (UniProt P23219); conditions: at 1 mM
Rattus norvegicus [27] = experiment: Onset of arthritis measured as arthritic score at p.o. dose of 80 mg/kg in rats injected intradermally with Freund's adjuvant after 24 days; format: functional; conditions: route oral

Chain of Prostaglandin G/H synthase 1 (Homo sapiens) (P23219 whole entry): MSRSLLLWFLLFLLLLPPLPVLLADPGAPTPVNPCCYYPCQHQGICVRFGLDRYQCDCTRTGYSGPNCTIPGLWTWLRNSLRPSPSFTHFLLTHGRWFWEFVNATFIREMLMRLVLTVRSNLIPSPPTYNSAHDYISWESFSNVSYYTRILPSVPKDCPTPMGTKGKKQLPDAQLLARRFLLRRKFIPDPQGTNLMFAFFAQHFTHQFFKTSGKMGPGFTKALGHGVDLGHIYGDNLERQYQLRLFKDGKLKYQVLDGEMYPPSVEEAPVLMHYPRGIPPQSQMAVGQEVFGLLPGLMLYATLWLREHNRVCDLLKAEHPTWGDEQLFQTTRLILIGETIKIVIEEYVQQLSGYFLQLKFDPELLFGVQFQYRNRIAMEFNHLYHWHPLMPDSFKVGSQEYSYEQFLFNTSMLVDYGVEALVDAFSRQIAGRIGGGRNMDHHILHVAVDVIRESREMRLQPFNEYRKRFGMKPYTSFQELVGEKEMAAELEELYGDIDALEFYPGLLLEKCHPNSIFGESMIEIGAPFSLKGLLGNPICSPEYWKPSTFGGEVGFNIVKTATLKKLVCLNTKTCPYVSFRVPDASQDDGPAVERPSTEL

| Structure (SMILES) | IC50 [15] [µM] | Lipid peroxidation [16] [%] | Lipid peroxidation [17] | Scavenging Activity [18] [%] | Lipid peroxidation [23] | Inhibition (Rattus norvegicus [24]) [%] | Scavenging Activity [25] | further results |
| --- | --- | --- | --- | --- | --- | --- | --- | --- |
| O=c1ccc2ccc(O)cc2o1 [UMBELLIFERONE] | 43 | 26.1 | 14.6% | 80.6 | – | – | – | Arthritic score (Rattus norvegicus [1]): 5.2; Arthritic score (Rattus norvegicus [2]): 4; Change of body weight (Rattus norvegicus [3]): 18.6%; Arthritic score (Rattus norvegicus [4]): 0; Arthritic score (Rattus norvegicus [5]): 0; Arthritic score (Rattus norvegicus [6]): 0; Arthritic score (Rattus norvegicus [7]): 0; Arthritic score (Rattus norvegicus [8]): 0; Arthritic score (Rattus norvegicus [9]): 0; Arthritic score (Rattus norvegicus [10]): 0; Arthritic score (Rattus norvegicus [11]): 1.2; Arthritic score (Rattus norvegicus [12]): 1.2; Arthritic score (Rattus norvegicus [13]): 1.8; Arthritic score (Rattus norvegicus [14]): 2.6; Paralysis (Rattus norvegicus [19]): 232.5 min; inhibition (Rattus norvegicus [20]): No Action |
| CC(=O)CC(c1ccccc1)c1c(O)c2ccccc2oc1=O (stereo not drawn) [WARFARIN] | – | – | – | 25 | No action | 41 | – | IC50 [21]: No Action; Lipid peroxidation [22]: No action |
| CC(C)CNCc1c(O)ccc2ccc(=O)oc12 | 47 | – | – | 33.3 | No action | 55.4 | – | Lipid peroxidation [22]: No action |
| O=c1ccc2ccccc2o1 [COUMARIN] | – | 19.2 | 9.1% | 88.9 | – | 30.2 | – | – |
| CC(Cc1ccc(O)c(O)c1)C(C)Cc1ccc(O)c(O)c1 (stereo not drawn) | – | 26.1 | inactive | – | – | – | inactive | – |
| NCCNCc1c(O)ccc2ccc(=O)oc12 | > 1000 | 22.1 | – | – | No action | 56 | No action | – |
| COc1ccc2c(c1)c(CC(=O)O)c(C)n2C(=O)c1ccc(Cl)cc1 [INDOMETHACIN] | – | – | – | – | – | 47 | – | – |
| CCCCCN(CCCCC)Cc1c(O)ccc2ccc(=O)oc12 | 13 | 13.7 | – | – | No action | 46.2 | No action | – |
| CN1COc2ccc3ccc(=O)oc3c2C1 | 42 | – | – | – | No action | 53.6 | – | Lipid peroxidation [22]: No action |
| CCCCCNCc1c(O)ccc2ccc(=O)oc12 | 59 | 5.7 | 8.6% | – | – | 52.7 | No action | – |
| O=c1ccc2ccc(O)c(CN3CCNCC3)c2o1 | 100 | 21.9 | 19.5% | – | – | 77.7 | No action | Arthritic score (Rattus norvegicus [1]): 4.8; Arthritic score (Rattus norvegicus [2]): 5.8; Change of body weight (Rattus norvegicus [3]): 18.4%; Arthritic score (Rattus norvegicus [4]): 0; Arthritic score (Rattus norvegicus [5]): 0; Arthritic score (Rattus norvegicus [6]): 0; Arthritic score (Rattus norvegicus [7]): 0; Arthritic score (Rattus norvegicus [8]): 0; Arthritic score (Rattus norvegicus [9]): 0; Arthritic score (Rattus norvegicus [10]): 0; Arthritic score (Rattus norvegicus [11]): 1.2; Arthritic score (Rattus norvegicus [12]): 0; Arthritic score (Rattus norvegicus [13]): 3.2; Arthritic score (Rattus norvegicus [14]): 3; Paralysis (Rattus norvegicus [19]): 292 min; inhibition [26]: 11% |
| O=c1ccc2ccc(O)c(CNCCc3ccccc3)c2o1 | 41 | 5.5 | 18.2% | 22.2 | – | 31.2 | – | – |
| CCNCc1c(O)ccc2ccc(=O)oc12 | 52 | 5.5 | – | – | No action | 53.6 | No action | – |
| O=c1ccc2ccc(O)c(CN3CCCCC3)c2o1 | 37 | 7.6 | – | – | No action | 47.4 | No action | – |
| O=c1ccc2ccc(O)c(CN3CCOCC3)c2o1 | > 1000 | 19.9 | 19.5% | 58.3 | – | 75.7 | – | Arthritic score (Rattus norvegicus [1]): 4.25; Arthritic score (Rattus norvegicus [2]): 3.5; Change of body weight (Rattus norvegicus [3]): 7%; Arthritic score (Rattus norvegicus [4]): 0; Arthritic score (Rattus norvegicus [5]): 0; Arthritic score (Rattus norvegicus [6]): 0; Arthritic score (Rattus norvegicus [7]): 0; Arthritic score (Rattus norvegicus [8]): 0; Arthritic score (Rattus norvegicus [9]): 0; Arthritic score (Rattus norvegicus [10]): 0; Arthritic score (Rattus norvegicus [11]): 1.2; Arthritic score (Rattus norvegicus [12]): 1.25; Arthritic score (Rattus norvegicus [13]): 2.5; Arthritic score (Rattus norvegicus [14]): 3.25; Paralysis (Rattus norvegicus [19]): 212 min; inhibition [26]: 32% |
| O=c1ccc2ccc(O)c(CNCc3ccccc3)c2o1 | 44 | 35.6 | 19.5% | – | – | 47.5 | No action | – |
| NCCCNCc1c(O)ccc2ccc(=O)oc12 | > 1000 | – | – | 50 | No action | 53.4 | – | Lipid peroxidation [22]: No action |
| CCCCC1C(=O)N(c2ccccc2)N(c2ccccc2)C1=O [PHENYLBUTAZONE] | – | – | – | – | – | – | – | Arthritic score (Rattus norvegicus [27]): 9 |
| O=C(O)/C=C/c1ccc(O)c(O)c1 | – | 5.5 | – | 86.1 | inactive | – | – | – |
